Measured values published in ChEMBL document CHEMBL1641380, “Novel tetrahydropyrido[3,2-c]pyrroles as 5-HT(7) antagonists” (Bioorg Med Chem Lett, 2011).
Active and inactive are the calls of the source. The calls are words filed in the database; no cut-off is given here.

Legend:
[1] = target: 5-hydroxytryptamine receptor 7 (Rattus norvegicus, UniProt P32305); assay: Displacement of [3H]5-CT from rat recombinant 5HT7 receptor expressed in HEK293 cells after 60 mins; type: cell-based
Summary of the method: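 Membranes from HEK-293 cells stably expressing rat 5-HT7 incubated 60 min at room temperature with 1 nM [3H]5-CT and increasing test compound; rapid filtration, radioactivity counted. IC50 from nonlinear sigmoidal fits, Ki by Cheng-Prusoff. Means of three experiments in triplicate, SEM; final DMSO ≤0.4%.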

[2] = target: 5-hydroxytryptamine receptor 7 (Homo sapiens, UniProt P34969); assay: Binding affinity to 5HT7 receptor
[3] = target: 5-hydroxytryptamine receptor 7 (Rattus norvegicus) (UniProt P32305); assay: Antagonist activity at rat recombinant 5HT7 receptor expressed in HEK293 cells assessed as decrease of 5-CT-induced increase of cAMP level after 20 mins by competitive immunoassay
[4] = Binding affinity to adrenergic alpha1 receptor
[5] = Drug level in rat brain at 10 mg/kg, ip after 1 hr; type: ADME, organism-based; set-up: dose 10 mg/kg, route intraperitoneal; conditions: read-out: Drug uptake
Summary of the method: (§1)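 Rats dosed 10 mg/kg intraperitoneally; brain and plasma compound concentrations measured 1 h after dosing.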

[6] = tested on: Rattus norvegicus; assay: Inhibition of 5-CT-induced hypothermia in rat at 10 mg/kg, ip; type: functional, organism-based; set-up: dose 10 mg/kg
Summary of the method: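 Conscious rats given test compound intraperitoneally at 10 mg/kg; antagonism of hypothermia induced by the 5-HT7 agonist 5-CT assessed.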

[7] = Drug level in rat plasma at 10 mg/kg, ip after 1 hr; type: ADME, organism-based; set-up: dose 10 mg/kg, route intraperitoneal; conditions: read-out: Drug uptake; summary of the method: as §1

Chain of 5-hydroxytryptamine receptor 7 (Rattus norvegicus, UniProt P32305) (P32305 whole entry): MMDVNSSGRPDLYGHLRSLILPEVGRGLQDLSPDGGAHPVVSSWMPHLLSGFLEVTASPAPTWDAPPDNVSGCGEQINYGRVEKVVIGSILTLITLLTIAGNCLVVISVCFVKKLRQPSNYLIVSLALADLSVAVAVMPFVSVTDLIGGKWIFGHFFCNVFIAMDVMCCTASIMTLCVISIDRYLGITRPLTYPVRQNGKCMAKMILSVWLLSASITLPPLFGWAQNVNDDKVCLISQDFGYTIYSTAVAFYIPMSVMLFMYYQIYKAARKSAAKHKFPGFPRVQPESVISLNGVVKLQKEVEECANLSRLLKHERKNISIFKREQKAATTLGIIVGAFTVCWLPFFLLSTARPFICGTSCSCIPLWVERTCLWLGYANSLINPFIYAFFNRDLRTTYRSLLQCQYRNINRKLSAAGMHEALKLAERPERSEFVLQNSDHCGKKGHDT
Chain of 5-hydroxytryptamine receptor 7 (Rattus norvegicus) (P32305 whole entry): as above
Chain of 5-hydroxytryptamine receptor 7 (Homo sapiens, UniProt P34969) (P34969 whole entry): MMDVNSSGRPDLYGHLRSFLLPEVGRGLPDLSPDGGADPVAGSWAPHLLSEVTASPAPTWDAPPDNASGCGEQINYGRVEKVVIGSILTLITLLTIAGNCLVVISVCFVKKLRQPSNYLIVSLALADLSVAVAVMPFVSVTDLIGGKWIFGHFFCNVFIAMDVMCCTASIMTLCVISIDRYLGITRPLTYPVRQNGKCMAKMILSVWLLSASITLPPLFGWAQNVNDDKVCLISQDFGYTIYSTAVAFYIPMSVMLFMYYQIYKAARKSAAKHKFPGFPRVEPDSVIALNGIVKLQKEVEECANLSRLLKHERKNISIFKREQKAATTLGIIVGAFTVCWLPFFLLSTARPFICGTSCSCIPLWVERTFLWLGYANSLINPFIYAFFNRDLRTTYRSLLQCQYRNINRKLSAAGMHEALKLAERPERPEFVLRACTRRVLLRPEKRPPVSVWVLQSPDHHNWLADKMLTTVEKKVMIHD

| Compound | Ki [1] [nM] | other results |
| --- | --- | --- |
| CC(C)N1CCc2c(c(-c3ccc(Cl)cc3)cn2Cc2ccccc2)C1 | 370 |  |
| Clc1ccc(-c2cn(Cc3ccccc3)c3c2CNCC3)cc1Cl | 4470 |  |
| Clc1ccc(-c2nn(Cc3ccccc3)c3c2CNCC3)cc1 |  | Ki [2]: 14 nM |
| Clc1cccc(-c2cn(Cc3ccccc3)c3c2CNCC3)c1 | 10000 |  |
| Clc1ccc(-c2cn(Cc3cccc(Cl)c3)c3c2CNCC3)cc1 | 533 |  |
| Clc1ccc(-c2cn(Cc3ccccc3)c3c2CNCC3)c(Cl)c1 | 2070 |  |
| Clc1ccccc1Cn1cc(-c2ccccc2)c2c1CCNC2 | 2290 |  |
| CCN1CCc2c(c(-c3ccc(Cl)cc3)cn2Cc2ccccc2)C1 | 250 |  |
| Clc1cccc(Cn2cc(-c3ccccc3)c3c2CCNC3)c1 | 6600 |  |
| CN1CCc2c(c(-c3ccc(Cl)cc3)cn2Cc2ccccc2)C1 | 36 |  |

Further lines, with some results ahead:

| Ki [1] [nM] | Compound | other results |
| --- | --- | --- |
| 753 | Clc1ccc(Cn2cc(-c3ccccc3)c3c2CCNC3)cc1 |  |
| 290 | COc1ccc(-c2cn(Cc3ccccc3)c3c2CNCC3)cc1 |  |
| 2730 | Fc1cccc(-c2cn(Cc3ccccc3)c3c2CNCC3)c1 |  |
| 45 | Fc1ccc(-c2cn(Cc3ccccc3)c3c2CNCC3)cc1 |  |
| 10000 | Oc1ccc(-c2cn(Cc3ccccc3)c3c2CNCC3)cc1 |  |
| 10000 | CC(C)(C)c1ccc(-c2cn(Cc3ccccc3)c3c2CNCC3)cc1 |  |
| 167 | FC(F)(F)c1ccc(-c2cn(Cc3ccccc3)c3c2CNCC3)cc1 |  |
| 220 | c1ccc(Cn2cc(-c3ccccc3)c3c2CCNC3)cc1 | pKb [3]: 6.7 |
| 10000 | FC(F)(F)Oc1ccc(-c2cn(Cc3ccccc3)c3c2CNCC3)cc1 |  |
| 450 | O=[N+]([O-])c1ccc(-c2cn(Cc3ccccc3)c3c2CNCC3)cc1 |  |
| 35 | Cc1ccc(-c2cn(Cc3ccccc3)c3c2CNCC3)cc1 | pKb [3]: 7.6; Activity [4]: 5 nM; concentration at 1 h [5]: 27 µM; Activity [6]: Active; concentration at 1 h [7]: 3 µM |
| 107 | Clc1ccc(-c2cn(Cc3ccccc3)c3c2CNCC3)cc1 | pKb [3]: 7.2 |
